# Screening results deposited in PubChem by several laboratories.
# ABCB1 inh: blocks JC-1 efflux by human ABCB1 transporter; AID 1326; inhibition, % at 6.6 µM; 190,000 compounds, 0.067% hits; CCRF-Adr cells, flow cytometry; in the data active means inhibition above about 40%;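 further: 0% = vehicle and 100% = reference inhibitor; higher value means more JC-1 retained so stronger ABCB1 efflux block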
# ABCG2 block: inhibitors of human ABCG2 transporter, ABCB1 counter-screen | inhibition, % at 6.6 µM | IgMXP3 cells, JC-1 efflux, flow cytometry | 190,000 compounds, 0.1% hits | Q9UNQ0;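 active means inhibition above 80%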;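 further: 0% = DMSO and 100% = nicardipine control wells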
#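 Test system: IgMXP3 (ABCG2) plus far-red-tagged CCRF-Adr (ABCB1) cells / Amount: 3 million cells/mL in well / Reagent: JC-1 transporter substrate / Timing: 10 min compound exposure, 25 °C / Signal: flow cytometry, 530 nm JC-1 signal / Read-out: percent efflux inhibition, scaled nicardipine 100% to DMSO 0% / Benchmarks: nicardipine as high control, DMSO as low control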
# GSH bead fluor: compound fluoresces at 488/530 nm on GSH beads | GSH beads flow cytometry, compound fluorescence 488/530 nm; stronger effect = higher value | AID 1776 | 190,000 compounds, 0.25% hits | fluorescence (KMESF) at 10 µM; in the data active means fluorescence above about 89;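 further: glutathione beads carrying GST-tagged Bcl family fusion proteins plus one bare bead set; values are compound well signal with DMSO vehicle wells as background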
# Avidin fluor: compound fluoresces at 488/530 nm on avidin beads | AID 1775 | 220,000 compounds, 0.38% hits | compound fluorescence 488/530 nm, flow cytometry; stronger effect = higher value | fluorescence (KMESF) at 10 µM; in the data active means fluorescence above about 47
# Lmaj promast: Leishmania major promastigote growth inhibition; Leishmania major promastigotes, resazurin fluorescence viability; inhibition, % at 10 µM; 200,000 compounds, 9% hits;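 further: promastigotes grown with compound for 44 hours at 28 °C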
# PKD1 inh: inhibitors of human PKD1 kinase; Q15139; 200,000 compounds, 0.056% hits; PKD1 kinase fluorescence polarization assay; AID 797; inhibition, % (concentration not given with the values)
# An asterisk follows results filed as active; . = not tested or not shown. The full list was thinned out, with hits kept by preference. Unless noted, no stated cut-off is given here; in the data, active means inhibition above about 50%; inactive means the rest.
SMILES,ABCB1 inh,ABCG2 block,GSH bead fluor,Avidin fluor,Lmaj promast,PKD1 inh
COC(=O)CC1C(=O)NCCN1C(=O)CSc1nnc(Nc2ccc(C)cc2)s1 (centres undefined),0,0,260*,17,-3,1
CNc1ccc(Oc2nc([N+](=O)[O-])nn2C)cc1,0,3,15,7,1,0
CCC(C)c1ccccc1OCCCCN1CCCC1 (centres undefined),0,-5,4,15,99*,-7
Cc1cc(NCc2ccccc2)nc(N2CCOCC2)n1,0,0,11,36,39,-10
Cc1cccc(C(=O)N[C@H](C(=O)Nc2cccc(S(=O)(=O)N3CCCC3)c2)C(C)C)c1,.,.,.,16,.,.
COc1ccc(S(=O)(=O)N(C)c2ccc(C(=O)N3CCC(C(N)=O)CC3)cc2)cc1OC,0,0,18,11,-2,-4
C=CCN1C(=O)S/C(=C\c2ccc3c(c2)n(C)c(=O)n3C)C1=O,8,19,10,1,15,5
O=S(=O)(NCC(c1cccnc1)N1CCN(c2ccc(F)cc2)CC1)c1ccc(F)cc1 (centres undefined),-2,1,24,8,91*,-18
O=C(CCc1ccc(O)c(O)c1)NNC(=S)Nc1ccc(Br)cc1Cl,0,2,25,13,-6,6
Cc1sc2ccccc2[n+]1CC(=O)O,.,.,.,3,.,.
Cc1ccc(Nc2nc(-c3c(C)nc4ncccn34)cs2)cc1,-2,36,26,11,60*,-19
O=CNCCCc1nc2ccccc2n1Cc1cccc2ccccc12,1,4,10,9,93*,0
CCNC(=S)N/N=C/c1cccs1,0,0,16,21,100*,-2
CC(=O)N1CCN(C(=S)Nc2cc(S(=O)(=O)N3CCOCC3)ccc2Cl)CC1,0,1,12,21,-3,7
N=c1c2c(n(Cc3ccc(Br)cc3)c3c1CCC3)CCCC2,1,2,4,1,100*,-14
CCC(=O)c1ccc(OCCn2cnc3ccccc32)cc1,1,5,17,13,7,-11
CCNC(=O)C(C)Oc1ccc(Cl)cc1Cl (centres undefined),2,8,21,9,-2,3
CC(NC(=O)CCc1ccc(S(=O)(=O)NC2CCCCC2)cc1)c1ccccc1 (centres undefined),1,1,29,8,96*,2
Cc1ccc(-c2[nH]ncc2/C=N/n2c(COc3ccccc3C)nc3ccccc3c2=O)cc1,1,-1,12,2,75*,4
CCCC(=O)Nc1nc2c(OC)ccc(OC)c2s1,1,13,17,6,1,-4
O=C(COc1ccc(F)cc1)NC1CC1,3,2,30,14,2,3
O=C(CN1CCN(Cc2ccccc2)CC1)Nc1ccc(Cl)cn1,0,1,65,9,53*,-5
NC(=O)c1c(NC(=O)Cn2cnc([N+](=O)[O-])n2)sc2c1CCCC2,.,.,.,8,.,.
Cc1ccc(O)c(C(=O)c2coc(=N)c(C(=O)NC(C)C)c2)c1,.,.,18,5,71*,-9
Fc1ccc(C2CCCCN2Cc2nc(CC3CC3)no2)cc1 (centres undefined),2,4,12,5,27,0
SMILES,ABCB1 inh,ABCG2 block,GSH bead fluor,Avidin fluor,Lmaj promast,PKD1 inh
COc1ccc2nc(NC(=O)CN(c3ccc(C)cc3)S(=O)(=O)c3c(C)nn(C)c3C)sc2c1,0,-3,15,11,80*,8
CS(=O)(=O)c1ccc(C(=O)OCc2nnc(-c3ccc(Cl)cc3)o2)cc1[N+](=O)[O-],1,6,13,10,-13,-7
COc1ccc(Cl)cc1NC(=S)N(Cc1cccnc1)Cc1ccco1,1,5,11,24,13,1
Cc1cc(F)ccc1N1CCC(N2CCN(C(C)C)C(CCO)C2)CC1 (centres undefined),1,1,19,7,98*,-4
CCOc1ccc(Nc2nc3cc(S(=O)(=O)CC)ccc3o2)cc1,.,.,.,6,.,.
Cc1c(Cl)cccc1NC(=S)NC1CCN(C(C)C)CC1,0,1,25,8,36,-10
